Source: PubChem
CHT inh = human CHT choline transport inhibition; hit rate 0.86% among 310,000; Q9GZV3; CHT-expressing cells, membrane potential dye, choline response; hits give low values; B-score at 10 µM; AID 488975;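 active means B-score over 3 SD under the library average, and starting fluorescence ratio not unusually high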;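 further: choline stimulus applied at its EC90 after an EC20 pre-addition; B-score computed on integrated fluorescence ratio after choline addition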
HSF1 inhib = HSF1 inhibition; NIH3T3-HGL HSE-luciferase, MG132-induced, luminescence 8 h; hits give low values; AID 2098; activity change, negative = inhibition, % at 7.5 µM (by protocol); hit rate 0.77% among 300,000;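 active means more than half of replicate wells show activity change below -50%, luminescence cut by over half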;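 further: luciferase reports HSF-1 transcriptional activity via heat shock element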
PHOSPHO1 inh = inhibitors of human PHOSPHO1 phosphatase; Q8TCT1; recombinant PHOSPHO1, absorbance phosphatase assay; inhibition, % at 13.3 µM; hit rate 1.1% among 290,000; in the data active means inhibition above about 60%
Target sequence (Q8TCT1 whole entry, looked up): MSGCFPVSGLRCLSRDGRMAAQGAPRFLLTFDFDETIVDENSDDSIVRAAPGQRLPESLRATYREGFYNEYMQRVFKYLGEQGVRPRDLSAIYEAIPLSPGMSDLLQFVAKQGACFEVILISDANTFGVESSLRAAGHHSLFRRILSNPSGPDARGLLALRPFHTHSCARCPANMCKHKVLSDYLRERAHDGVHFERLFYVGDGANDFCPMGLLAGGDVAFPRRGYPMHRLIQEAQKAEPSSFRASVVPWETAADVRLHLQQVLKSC
HSF-1 act = increases HSF-1 driven luciferase reporter signal | activation, % at 9 µM | NIH3T3-HGL HSF-1 luciferase reporter, MG132, 8 h; 100% = twice DMSO control signal | hit rate 1.7% among 300,000 | AID 504408;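 active means mean replicate activation of at least 50% with a set share of replicates each reaching 50%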
Hep lipid drop = modulators of hepatic lipid droplet formation; AID 1656; AML12 mouse hepatocytes, oleate lipid droplets, BODIPY imaging; hit rate 0.4% among 240,000; inhibition, % at 6.5 µM;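 active means lipid droplet intensity inhibited by at least 50%, with more than 500 cells counted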
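System: AML12 hepatocytes (mouse). Probe or stimulus: oleic acid at 100 µM to induce lipid droplet formation. Times: overnight treatment with compound plus oleate. Detection: Image-based BODIPY and DAPI two-channel analysis. Evaluation: percent inhibition of filter-corrected integrated lipid droplet intensity per well.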
CHT allo act = allosterically activates the human high affinity choline transporter | hit rate 0.49% among 310,000 | CHT-expressing cells, membrane potential dye, choline EC20; hits give high values; LV-AA mutant CHT in HEK293 cells | B-score at 10 µM | Q9GZV3;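 active means initial fluorescence not abnormally high and integrated response B-score, plate-corrected, over 3 SD above library mean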
Large screens that a line does not name were inactive; ! = repeats disagree. The list is not random: actives were taken first. Their share in the collection is about 4.9%.

CCOC(=O)N1CCc2c(sc3c2C(=O)NC(c2ccccc2)N3)C1 (stereo not given)	PHOSPHO1 inh 66 (no result: Hep lipid drop)
COc1ccc(-c2nc(=S)[nH][nH]2)cc1	PHOSPHO1 inh 96 (no result: Hep lipid drop)
Cc1ccc(NC(=O)c2ccc3nc[nH]c3c2)c(O)c1	HSF-1 act 66
Cc1ccc(CN2CCN(C(=O)C3CCCO3)CC2)cc1 (stereo not given)	none
CCOC(=O)CNC(=O)CN1C(=O)CC(c2ccccc2)S(=O)(=O)c2ccccc21 (stereo not given)	none
CCOC(=O)c1c(NC(C)=O)sc2c(O)cccc12	none (no result: Hep lipid drop)
C/C(=C\c1ccccc1)C(=O)Nc1cc(C)on1	none
Cc1ccc(C23CC4CC(CC(NC(=O)NCCN(C)C)(C4)C2)C3)cc1	none
Cc1nn(-c2ccccc2)c(Cl)c1CN(C(=O)CCl)c1ccc(Cl)cc1	HSF1 inhib -86.4
CCC(c1nnnn1CCOC)N(Cc1cc2cc(C)c(C)cc2[nH]c1=O)CC1CCCO1 (stereo not given)	PHOSPHO1 inh 76
O=C(NC1CCCN(Cc2ccccc2F)C1)c1cccs1 (stereo not given)	HSF-1 act 62.2
CCCCN1CC[C@H]2C=CC[C@@H](C(=O)N3CCOCC3)[C@H]2C1=O	none (no result: PHOSPHO1 inh, Hep lipid drop)
Cn1c(=N)n(CC(=O)c2ccc(Cl)c(Cl)c2)c2ccccc21	HSF1 inhib -62.7
Cc1c(Cl)cccc1NC(=O)CSc1nncn1-c1cccnc1	none
CCOC(=O)C1CCN(c2c(NCc3ccc(C(=O)Nc4ccc(C)cc4)cc3)c(=O)c2=O)CC1	HSF1 inhib -69
CCn1c(CSCc2ccc(C)cc2)n[nH]c1=S	none (no result: PHOSPHO1 inh)
Cc1c(C(=O)N(Cc2ccncc2)CC2CCCO2)oc2c(F)cccc12 (stereo not given)	HSF-1 act 53
CCC(=O)N1c2ccc(S(=O)(=O)N3CCN(C)CC3)cc2CC1C (stereo not given)	none
CC(C)(C)c1ccc(C(=O)NCC(=O)OCC(=O)Nc2nc(-c3ccc(F)cc3)cs2)cc1	PHOSPHO1 inh 61.6
Nc1ccc2nc(CN3CCOCC3)[nH]c2c1	none
COc1cccc(C(=O)NCCNC(=O)c2ccccn2)c1	none
O=C(CN1CCS(=O)(=O)CC1)NNC(=O)C1CCCCC1	none (no result: Hep lipid drop)
O=C(N/N=C/c1ccc(Br)o1)c1ccc2c(c1)OCCO2	HSF1 inhib -79
CCOC(=O)CC1(C)NC(=O)c2c(C)sc(C(=O)OCC)c2N1 (stereo not given)	none (no result: Hep lipid drop)
CCOC(=O)N1CCN(C(=O)c2cn(CC)c3ccc(S(=O)(=O)N4CCC(C)CC4)cc3c2=O)CC1	none
CCOC(=O)c1c(NC(=O)CN2CCCc3ccccc32)sc(C(C)=O)c1C	HSF-1 act 50.2
C=CCN(C(=O)CCC(=O)O)C1CC(=O)N(c2ccc(OC)cc2)C1=O (stereo not given)	none
COc1ccc(NC(=O)CSc2nnc(Cn3cnc([N+](=O)[O-])n3)n2C)cc1	HSF-1 act 66.5
O=C1N=C(N2CCN(c3ccccc3)CC2)S/C1=C/c1cccs1	none (no result: HSF1 inhib, HSF-1 act)
CCC1=CC(c2ccccc2)n2ncnc2N1 (stereo not given)	HSF1 inhib -84 (no result: PHOSPHO1 inh, Hep lipid drop)
CC(C)(C)c1cn(-c2ccc(Cl)cc2)c(=S)[nH]1	PHOSPHO1 inh 73.8 (no result: Hep lipid drop)
Cc1cc(C)c2c(N)c(S(=O)c3ccc(C(C)(C)C)cc3)sc2n1 (stereo not given)	PHOSPHO1 inh 106 (no result: HSF1 inhib, HSF-1 act, Hep lipid drop)
O=C(Cc1nc2ccccc2[nH]1)c1ccc(Br)cc1	HSF-1 act 101
COc1ccccc1-n1nnnc1SC(C)C(=O)NC1CCCC1 (stereo not given)	none (no result: PHOSPHO1 inh, Hep lipid drop)
CCNC(=O)C(=O)Nc1cc2c3c(c1)CCC(=O)N3CCC2	PHOSPHO1 inh 64.9
N#CC1=C2SCN(Cc3ccco3)CN2C(=O)CC1c1ccc(Cl)cc1 (stereo not given)	PHOSPHO1 inh 75.6 (no result: Hep lipid drop)
COc1ccc(CNS(=O)(=O)c2cc(CN3C(=O)c4cccnc4C3=O)ccc2OC)cc1	HSF-1 act 61
CCNC(=O)CC1SC(=Nc2cccc3ccccc23)N(C)C1=O (stereo not given)	none
CCCCCCN(C(=O)CCCCCN1C(=O)NC(c2ccc(C(C)(C)C)cc2)C(C(=O)OCc2ccccc2)=C1C)C(C(=O)NCCCC)c1ccc(OCC(=O)OC)c(C(=O)OC)c1 (stereo not given)	none (no result: CHT inh, CHT allo act)
COc1cc(CCC(=O)OCn2nnc3ccccc3c2=O)cc(OC)c1OC	HSF1 inhib -81 (no result: Hep lipid drop)
CC(C)(C)[C@@H]1C=C(C(=O)O)O[C@H](OCCCCO)C1	none (no result: PHOSPHO1 inh, Hep lipid drop)
C=C1CCC[C@]2(C)C[C@H]3OC(=O)C(CNCCN(CC)CC)[C@H]3CC12 (stereo not given in full)	HSF-1 act 61 (no result: PHOSPHO1 inh, Hep lipid drop)
Cc1ccc(C)c(NC(=O)COc2coc(CN3CCc4ccccc4C3)cc2=O)c1	HSF1 inhib -51 (no result: PHOSPHO1 inh, Hep lipid drop)
CC1CCN(C(=O)CSc2nncn2C)CC1	none (no result: Hep lipid drop)
C=CCNC(=O)CSc1nnc(-c2ccccc2Cl)n1-c1c(C)n(C)n(-c2ccccc2)c1=O	none
COc1ccccc1CN(C)C(C)C(=O)Nc1cccc(C(C)=O)c1 (stereo not given)	none
Cc1cccc(-c2noc(CCC(=O)NCC3CCCO3)n2)c1 (stereo not given)	none
c1ccc2[nH]c(CSc3nnc(-c4ccncc4)o3)nc2c1	none (no result: Hep lipid drop)
O=C(NCCc1ccccc1)c1ccccc1SCC(=O)N1CCCC1	none (no result: PHOSPHO1 inh)
Cc1cccc(C)c1NC(=S)N(CCc1ccncc1)C(C)C	none
CCc1ccc(OC(C)C(=O)N(Cc2ccco2)C2CCS(=O)(=O)C2)cc1 (stereo not given)	HSF1 inhib -83
COc1ccccc1CN1C(=O)[C@@H]2C(CC(N)=O)NC3(C(=O)Nc4c3ccc(Cl)c4C)[C@@H]2C1=O (stereo not given in full)	none (no result: Hep lipid drop)
O=C(CSc1ccc(Cl)cc1)N1CCN(c2c(Cl)cccc2[N+](=O)[O-])CC1	HSF-1 act 70 (no result: Hep lipid drop)
Cc1ccc(/C=N/NC(=O)c2cccs2)cc1[N+](=O)[O-]	none (no result: Hep lipid drop)
Cn1c(=O)c([N+](=O)[O-])c(Cl)c2ccccc21	HSF1 inhib -73 (no result: CHT inh, CHT allo act)
O=C(/C(=C/c1ccc(Cl)cc1)c1nc2ccccc2[nH]1)c1ccccc1	HSF-1 act 184.1 (no result: Hep lipid drop)
Cc1nc(-c2ccccn2)sc1C(=O)Nc1ccc(F)cc1	none (no result: Hep lipid drop)
Cc1ccc2c(C)c(C(=O)N(Cc3ccncc3)CC3CCCO3)oc2c1C (stereo not given)	none
O=C(CN1C(=O)/C(=C/c2ccccc2Cl)SC1=S)NC1C=CS(=O)(=O)C1 (stereo not given)	PHOSPHO1 inh 75.4
COc1ccc(N2CCN(C(=O)CCc3nnc4ccc(N5CCCC5)nn34)CC2)cc1	none
CCc1cccc(CC)c1NC(=O)COC(=O)CC1c2ccccc2CCN1S(=O)(=O)c1ccc(F)cc1 (stereo not given)	HSF-1 act 62
Cc1ccc(S(=O)(=O)CCC(=O)Nc2cc(Cl)ccc2-n2cncn2)cc1	none (no result: PHOSPHO1 inh, Hep lipid drop)
Brc1ccc(-c2cn3c(n2)SCC3)cc1	HSF-1 act 63
CC1(C)CC(=O)c2c(O)cc(OCc3ccc(Br)cc3)cc2O1	none
O=C(CSc1nnc(SCc2ccc(Cl)cc2)s1)N/N=C/c1c(Cl)cccc1Cl	HSF-1 act 60
COc1ccc2ccccc2c1C1CC(=O)N2CN(Cc3ccco3)CSC2=C1C#N (stereo not given)	PHOSPHO1 inh 71.9 (no result: Hep lipid drop)
O=C(O)CN1C(=O)/C(=C\c2cc(Br)ccc2OCc2ccc(F)cc2)SC1=S	HSF-1 act 70
Cc1c(C2=CCN(S(=O)(=O)c3ccc(Br)cc3)CC2)c2ccccc2n1C	HSF1 inhib -59.8
CN(C)/N=C/C=C1\CCC/C(=C/c2cccs2)C1=O	HSF-1 act 76
Cc1ccc(C(=O)O/N=C(\N)Cc2cccc3ccccc23)cc1	HSF-1 act 63.5
O=C(CCc1c[nH]c2ccccc12)OCc1cccc(C(F)(F)F)c1	none
